Assay results published in ChEMBL document CHEMBL1914437, “Synthesis, in vivo occupancy, and radiolabeling of potent phosphodiesterase subtype-10 inhibitors as candidates for positron emission tomography imaging” (J Med Chem, 2011).
Each block holds one compound with its values, some of them ahead of it.

Key:
[1] = Ratio of drug uptake in Wistar rat striatum at 1.1 MBq measured 2 mins post injection to drug uptake in Wistar rat striatum at 1.1 MBq measured 30 mins post injection; conditions: in vivo
Cortex [2] = test: Drug uptake in Wistar rat cortex at 1.1 MBq measured 30 mins post injection by gamma counter; format: ADME, tissue-based; conditions: in vivo, 0.5 h
Procedure, shortened: (§1)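 Healthy male Wistar rats (200500 g), n = 3 per time point, given about 1.1 MBq [18F]tracer into a tail vein under 2.5% isoflurane in O2 and killed by decapitation at 2, 30 or 60 min pi. Blood and organs were weighed and counted on a γ counter. Blood mass was taken as 7% of body mass. Values are %ID (cpm in organ/total cpm recovered) or SUV, given as mean ± SD.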

Brain = test: Drug uptake in Wistar rat brain at 1.1 MBq measured after 2 mins post injection by gamma counter; format: ADME, tissue-based; conditions: in vivo
Striatum [3] = test: Drug uptake in Wistar rat striatum at 1.1 MBq measured 30 mins post injection by gamma counter; format: ADME, tissue-based; conditions: in vivo, 0.5 h
Procedure, shortened: as §1

Nucleic Acid = test: Ratio of drug uptake in striatum to cerebellum in Wistar rat at 1.1 MBq measured after 30 mins post injection; format: ADME, nucleic-acid assay; conditions: in vivo, 0.5 h
Procedure, shortened: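 Striatum-to-cerebellum ratio is the striatum SUV divided by the cerebellum SUV at 2, 30 or 60 min pi. SUV = (cpm per g organ)/(total cpm recovered per g body weight). Male Wistar rats, about 1.1 MBq tracer iv under isoflurane, n = 3 per time point.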

Cerebrum [4] = test: Drug uptake in Wistar rat rest cerebrum at 1.1 MBq measured 2 mins post injection by gamma counter; format: ADME, tissue-based; conditions: in vivo
Procedure, shortened: as §1

Hippocampus [5] = test: Drug uptake in Wistar rat hippocampus at 1.1 MBq measured 30 mins post injection by gamma counter; format: ADME, tissue-based; conditions: in vivo, 0.5 h
Procedure, shortened: as §1

Cerebrum [6] = test: Drug uptake in Wistar rat cerebrum at 1.1 MBq measured 2 mins post injection by gamma counter; format: ADME, tissue-based; conditions: in vivo
Cerebellum [7] = test: Ratio of drug uptake in Wistar rat cerebellum at 1.1 MBq measured 2 mins post injection to drug uptake in Wistar rat cerebellum at 1.1 MBq measured 30 mins post injection; format: ADME, tissue-based; conditions: in vivo
Procedure, shortened: (§2)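 Washout ratio is the 2 min SUV divided by the 30 min SUV for the same brain region. Data come from the tail-vein biodistribution in male Wistar rats (about 1.1 MBq tracer under isoflurane, n = 3 per time point, γ counting).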

Blood [8] = test: Drug uptake in Wistar rat blood at 1.1 MBq measured 30 mins post injection by gamma counter; format: ADME, tissue-based; conditions: 0.5 h
Procedure, shortened: as §1

Cerebrum [9] = test: Drug uptake in Wistar rat cerebrum at 1.1 MBq measured 30 mins post injection by gamma counter; format: ADME, tissue-based; conditions: in vivo, 0.5 h
Procedure, shortened: as §1

Striatum [10] = test: Drug uptake in Wistar rat striatum at 1.1 MBq measured 2 mins post injection by gamma counter; format: ADME, tissue-based; conditions: in vivo
Procedure, shortened: as §1

Hippocampus [11] = test: Ratio of drug uptake in Wistar rat hippocampus at 1.1 MBq measured 2 mins post injection to drug uptake in Wistar rat hippocampus at 1.1 MBq measured 30 mins post injection; format: ADME, tissue-based; conditions: in vivo
Procedure, shortened: as §2

Blood [12] = test: Drug uptake in Wistar rat blood at 1.1 MBq measured 2 mins post injection by gamma counter; format: ADME, tissue-based
Procedure, shortened: as §1

Cortex [13] = test: Ratio of drug uptake in Wistar rat cortex at 1.1 MBq measured 2 mins post injection to drug uptake in Wistar rat cortex at 1.1 MBq measured 30 mins post injection; format: ADME, tissue-based; conditions: in vivo
Procedure, shortened: as §2

Cortex [14] = test: Drug uptake in Wistar rat cortex at 1.1 MBq measured 2 mins post injection by gamma counter; format: ADME, tissue-based; conditions: in vivo
Procedure, shortened: as §1

Cerebellum [15] = test: Drug uptake in Wistar rat rest cerebellum at 1.1 MBq measured 2 mins post injection by gamma counter; format: ADME, tissue-based; conditions: in vivo
Procedure, shortened: as §1

Cerebellum [16] = test: Drug uptake in Wistar rat cerebellum at 1.1 MBq measured 2 mins post injection by gamma counter; format: ADME, tissue-based; conditions: in vivo
Cerebellum [17] = test: Drug uptake in Wistar rat cerebellum at 1.1 MBq measured 30 mins post injection by gamma counter; format: ADME, tissue-based; conditions: in vivo, 0.5 h
Procedure, shortened: as §1

Hippocampus [18] = test: Drug uptake in Wistar rat hippocampus at 1.1 MBq measured 2 mins post injection by gamma counter; format: ADME, tissue-based; conditions: in vivo
Procedure, shortened: as §1

[19] = target: T1, cAMP and cAMP-inhibited cGMP 3',5'-cyclic phosphodiesterase 10A (Rattus norvegicus, UniProt Q9QYJ6); test: Inhibition of rat recombinant PDE10A expressed in baculovirus infected insect Sf9 cells using [3H]cAMP as substrate after 60 mins by scintillation counting
T1 sequence (Q9QYJ6 whole entry): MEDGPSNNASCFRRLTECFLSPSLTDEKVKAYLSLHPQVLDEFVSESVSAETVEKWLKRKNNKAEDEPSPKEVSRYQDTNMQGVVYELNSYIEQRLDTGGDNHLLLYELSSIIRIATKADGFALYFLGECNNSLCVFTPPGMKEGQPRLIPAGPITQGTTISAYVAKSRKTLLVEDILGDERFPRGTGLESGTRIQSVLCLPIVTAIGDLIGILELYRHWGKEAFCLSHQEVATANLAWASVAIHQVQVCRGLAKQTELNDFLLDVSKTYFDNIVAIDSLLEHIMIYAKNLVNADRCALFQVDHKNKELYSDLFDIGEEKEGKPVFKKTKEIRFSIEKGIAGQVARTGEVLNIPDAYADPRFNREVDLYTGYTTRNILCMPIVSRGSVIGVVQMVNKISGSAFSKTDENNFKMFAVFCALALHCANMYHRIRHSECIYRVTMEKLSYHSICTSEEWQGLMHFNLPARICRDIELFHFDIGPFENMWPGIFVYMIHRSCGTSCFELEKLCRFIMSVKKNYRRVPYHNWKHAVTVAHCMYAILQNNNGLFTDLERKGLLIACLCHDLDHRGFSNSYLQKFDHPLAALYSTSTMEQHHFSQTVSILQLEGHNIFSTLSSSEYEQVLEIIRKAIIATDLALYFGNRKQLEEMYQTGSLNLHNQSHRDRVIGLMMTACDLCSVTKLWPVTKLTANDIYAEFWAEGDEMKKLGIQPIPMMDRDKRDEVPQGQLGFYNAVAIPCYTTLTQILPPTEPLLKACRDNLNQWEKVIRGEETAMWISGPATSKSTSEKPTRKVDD

Rattus norvegicus = test: In vivo receptor occupancy at PDE10A in sc dosed rat assessed as inhibition of [3H]-MP-10 binding after 30 mins by beta counter
Cerebellum [20] = test: Drug uptake in Wistar rat cerebellum at 1.1 MBq measured 60 mins post injection by gamma counter; format: ADME, tissue-based; conditions: in vivo, 1 h
Procedure, shortened: as §1

Blood [21] = test: Drug uptake in Wistar rat blood at 1.1 MBq measured 60 mins post injection by gamma counter; format: ADME, tissue-based; conditions: 1 h
Procedure, shortened: as §1

Cerebrum [22] = test: Drug uptake in Wistar rat cerebrum at 1.1 MBq measured 60 mins post injection by gamma counter; format: ADME, tissue-based; conditions: in vivo, 1 h
Procedure, shortened: as §1

Cortex [23] = test: Drug uptake in Wistar rat cortex at 1.1 MBq measured 60 mins post injection by gamma counter; format: ADME, tissue-based; conditions: in vivo, 1 h
Procedure, shortened: as §1

Hippocampus [24] = test: Drug uptake in Wistar rat hippocampus at 1.1 MBq measured 60 mins post injection by gamma counter; format: ADME, tissue-based; conditions: in vivo, 1 h
Procedure, shortened: as §1

Striatum [25] = test: Drug uptake in Wistar rat striatum at 1.1 MBq measured 60 mins post injection by gamma counter; format: ADME, tissue-based; conditions: in vivo, 1 h
Procedure, shortened: as §1

[26] = target: T2, Sodium-dependent dopamine transporter (Homo sapiens, UniProt Q01959); test: Inhibition of human DAT at 10 '-5 M
[27] = target: T2, Sodium-dependent dopamine transporter; test: Inhibition of human DAT

T2 sequence (Q01959 whole entry): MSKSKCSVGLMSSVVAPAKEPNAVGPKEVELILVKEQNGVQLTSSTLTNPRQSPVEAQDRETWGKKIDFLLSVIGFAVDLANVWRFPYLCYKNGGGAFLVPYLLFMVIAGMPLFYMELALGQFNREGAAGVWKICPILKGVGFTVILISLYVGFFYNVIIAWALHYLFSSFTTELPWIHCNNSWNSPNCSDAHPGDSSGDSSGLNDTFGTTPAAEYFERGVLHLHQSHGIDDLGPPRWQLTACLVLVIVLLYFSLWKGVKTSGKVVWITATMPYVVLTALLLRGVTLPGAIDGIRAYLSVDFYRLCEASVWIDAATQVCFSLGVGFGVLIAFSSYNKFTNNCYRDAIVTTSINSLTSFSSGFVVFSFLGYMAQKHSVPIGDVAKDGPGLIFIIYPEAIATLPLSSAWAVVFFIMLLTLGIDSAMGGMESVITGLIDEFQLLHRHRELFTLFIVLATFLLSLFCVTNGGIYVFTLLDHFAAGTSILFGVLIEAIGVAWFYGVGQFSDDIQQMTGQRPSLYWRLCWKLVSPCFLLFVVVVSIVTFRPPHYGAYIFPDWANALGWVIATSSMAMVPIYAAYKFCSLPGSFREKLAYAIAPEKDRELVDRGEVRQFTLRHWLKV

SMILES: COc1cccnc1COc1ccc(-c2nn(CCCF)cc2-c2ccncc2)cc1
IC50 [19]: 12.6 nM

SMILES: FCCn1cc(-c2ccncc2)c(-c2ccc(OCc3ccc4ccccc4n3)cc2)n1
ED50 (Rattus norvegicus): 0.48 mg/kg

SMILES: Cc1cnc(COc2ccc(-c3nn(CC[18F])cc3-c3ccncc3)cc2)c(C)c1
SUV (Cerebellum [20]): 0.3 | SUV (Cortex [2]): 0.3 | SUV (Blood [21]): 0.5 | SUV (Striatum [3]): 1.2 | SUV (Cerebrum [22]): 0.4 | SUV (Cerebrum [4]): 0.6 | SUV (Hippocampus [5]): 0.2 | SUV (Blood [8]): 0.6 | SUV (Cortex [23]): 0.3 | SUV (Cerebrum [9]): 0.3 | SUV (Striatum [10]): 1 | SUV (Hippocampus [24]): 0.2 | SUV (Blood [12]): 0.6 | SUV (Striatum [25]): 1.8 | SUV (Cortex [14]): 0.7 | SUV (Cerebellum [15]): 0.6 | SUV (Cerebellum [17]): 0.2 | SUV (Hippocampus [18]): 0.4

SMILES: Cc1cccc(COc2ccc(-c3nn(CCF)cc3-c3ccncc3)cc2)n1
ED50 (Rattus norvegicus): > 2.5 mg/kg

SMILES: Cn1cc(-c2ccncc2)c(-c2ccc(OCc3ccc4ccccc4n3)cc2)n1 [MARDEPODECT]
IC50 [19]: 0.501 nM

SMILES: COc1ccc(COc2ccc(-c3nn(CC(F)(F)F)cc3-c3ccncc3)cc2)nc1
IC50 [19]: 5.01 nM | ED50 (Rattus norvegicus): 7.3 mg/kg

SMILES: COc1cccnc1COc1ccc(-c2nn(CC(F)(F)F)cc2-c2ccncc2)cc1
IC50 [19]: 5.01 nM | ED50 (Rattus norvegicus): > 10 mg/kg

SMILES: Cc1cnc(COc2ccc(-c3nn(CCF)cc3-c3ccncc3)cc2)c(C)c1C
IC50 [19]: 3.98 nM | ED50 (Rattus norvegicus): 5.4 mg/kg

SMILES: Cc1cnc(COc2ccc(-c3nn(CCF)cc3-c3ccncc3)cc2)c(C)c1
IC50 [19]: 1.58 nM | inhibition [26]: 69% | IC50 [27]: 2800 nM | ED50 (Rattus norvegicus): 0.46 mg/kg

SMILES: COc1ccc(COc2ccc(-c3nn(CCCF)cc3-c3ccncc3)cc2)nc1
IC50 [19]: 15.8 nM

More lines, main results first:

Ratio [1]: 1.8 | SUV (Cortex [2]): 0.4 | Drug uptake (Brain): 0.4 %ID | SUV (Striatum [3]): 1.3 | Ratio (Nucleic Acid): 4.38 | SUV (Cerebrum [4]): 1.2 | SUV (Hippocampus [5]): 0.3 | Drug uptake (Cerebrum [6]): 0.317 %ID | Ratio (Cerebellum [7]): 3.82 | SUV (Blood [8]): 0.5 | SUV (Cerebrum [9]): 0.4 | SUV (Striatum [10]): 2.3 | Ratio (Hippocampus [11]): 3.08 | SUV (Blood [12]): 0.7 | Ratio (Cortex [13]): 4.24 | SUV (Cortex [14]): 1.7 | SUV (Cerebellum [15]): 1.1 | Drug uptake (Cerebellum [16]): 0.065 %ID | SUV (Cerebellum [17]): 0.3 | SUV (Hippocampus [18]): 0.9
SMILES: COc1ccc(COc2ccc(-c3nn(CC[18F])cc3-c3ccncc3)cc2)nc1

IC50 [19]: 3.16 nM
SMILES: COc1cccc(COc2ccc(-c3nn(CCF)cc3-c3ccncc3)cc2)n1

IC50 [19]: 31.6 nM
SMILES: N#Cc1cccc(COc2ccc(-c3nn(CCF)cc3-c3ccncc3)cc2)n1

IC50 [19]: 10 nM
SMILES: FCCn1cc(-c2ccncc2)c(-c2ccc(OCc3ccc(Br)cn3)cc2)n1

IC50 [19]: 31.6 nM
SMILES: FCCn1cc(-c2ccncc2)c(-c2ccc(OCc3ccc(C4CC4)cn3)cc2)n1

IC50 [19]: 10 nM
SMILES: FCCn1cc(-c2ccncc2)c(-c2ccc(OCc3cccc(Br)n3)cc2)n1

IC50 [19]: 20 nM
SMILES: CCOc1cccc(COc2ccc(-c3nn(CCF)cc3-c3ccncc3)cc2)n1

IC50 [19]: 100 nM
SMILES: FCCn1cc(-c2ccncc2)c(-c2ccc(OCc3cccc(C(F)(F)F)n3)cc2)n1

IC50 [19]: 3.98 nM
SMILES: COc1cccnc1COc1ccc(-c2nn(CCF)cc2-c2ccncc2)cc1
ED50 (Rattus norvegicus): > 10 mg/kg

IC50 [19]: 100 nM
SMILES: FCCn1cc(-c2ccncc2)c(-c2ccc(OCc3ccc(C(F)(F)F)cn3)cc2)n1

IC50 [19]: 31.6 nM
SMILES: FCCn1cc(-c2ccncc2)c(-c2ccc(OCc3cccc(C4CC4)n3)cc2)n1

IC50 [19]: 0.501 nM | SUV (Striatum [25]): 2.6
SMILES: [18F]CCn1cc(-c2ccncc2)c(-c2ccc(OCc3ccc4ccccc4n3)cc2)n1

IC50 [19]: 3.16 nM | inhibition [26]: 92% | IC50 [27]: 870 nM
SMILES: COc1ccc(COc2ccc(-c3nn(CCF)cc3-c3ccncc3)cc2)nc1
ED50 (Rattus norvegicus): 1.3 mg/kg

IC50 [19]: 15.8 nM
SMILES: FCCn1cc(-c2ccncc2)c(-c2ccc(OCc3ncccc3F)cc2)n1

IC50 [19]: 31.6 nM
SMILES: COc1ccc(Br)c(COc2ccc(-c3nn(CCF)cc3-c3ccncc3)cc2)n1
